# According to ChEMBL document CHEMBL1151731, “Targeting pro-invasive oncogenes with short chain fatty acid-hexosamine analogues inhibits the mobility of metastatic MDA-MB-231 breast cancer cells” (J Med Chem, 2008):
# The source made the active and inactive calls. The rule behind the calls is not given here.
# How the values were obtained:
# MDA-MB-231 [1] = assay: Increase in sialic acid production in human MDA-MB-231 cells by periodate-resorcinal assay; assay type: functional, cell-based
# Procedure, shortened: (§1)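 Periodate-resorcinol assay for total sialic acid, adapted to small volumes. Treated cells were trypsinized, washed and resuspended in PBS, Coulter-counted, and lysed by three freeze-thaw cycles. Readings taken within five minutes. Molecules per cell calculated from the harvested cell number and a sialic acid standard curve run alongside. SEM, n ≥ 3.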
# HEK AD293 (Homo sapiens) = assay: Inhibition of NF-kappaB transcriptional activity in human HEK AD293 cells by luciferase reporter gene assay
# MDA-MB-231 [2] = assay: Increase in intracellular sialic acid production in human MDA-MB-231 cells at 50 mM; assay type: functional, cell-based
# MDA-MB-231 [3] = assay: Increase in human MDA-MB-231 cells invasion at 10 mM; assay type: functional, cell-based
# MDA-MB-231 [4] = assay: Increase in human MDA-MB-231 cells invasion at 30 mM; assay type: functional, cell-based
# [5] = target: T1, Histone deacetylase (Homo sapiens) (UniProt Q13547+O15379+Q9UBN7+Q92769+Q9UQL6+Q8WUI4+Q9BY41+Q96DB2+P56524+Q9UKV0+Q969S8); assay: Inhibition of HDAC in human MDA-MB-231 cells assessed as increase in p21 mRNA level by qRT-PCR; assay type: cell-based
# [6] = target: T1, Histone deacetylase (Homo sapiens); assay: Inhibition of HDAC in human MDA-MB-231 cells assessed as increase in histone H3 acetylation after 2 days by densitometry
# MDA-MB-231 [7] = assay: Growth inhibition of human MDA-MB-231 cells after 3 to 5 days; assay type: functional, cell-based
# Procedure, shortened: (§2)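 Proliferation followed over time up to 15 days in MDA-MB-231 cells (RPMI-1640, 10% FBS, 37 °C, 5% CO₂). Compound added at plating from EtOH stock, final EtOH 0.4% v/v. Data averaged from triplicate experiments.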
# MDA-MB-231 [8] = assay: Growth inhibition of human MDA-MB-231 cells after 15 days; assay type: functional, cell-based; procedure, shortened: as §2
# MDA-MB-231 [9] = assay: Increase in MUC1 mRNA transcription in human MDA-MB-231 cells by qRT-PCR; assay type: functional, cell-based
# Procedure, shortened: (§3)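 MDA-MB-231 RNA extracted with Trizol, DNase-treated and column-purified. qRT-PCR with Ct values in quadruplicate; relative expression by 2^-ΔΔCt from average Ct. Amplicons verified by agarose gel electrophoresis.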
# MDA-MB-231 [10] = assay: Enhancement of NFkappaB1 level in human MDA-MB-231 cells by qRT-PCR; assay type: functional, cell-based; procedure, shortened: as §3
# MDA-MB-231 [11] = assay: Downregulation of CXCR4 in human MDA-MB-231 cells by qRT-PCR; assay type: functional, cell-based
# MDA-MB-231 [12] = assay: Reduction of endogenous NFKB1 (p105) mRNA level in human MDA-MB-231 cells; assay type: functional, cell-based
# [13] = target: T1, Histone deacetylase (Homo sapiens); assay: Inhibition of HDAC in human MDA-MB-231 cells assessed as decrease in MUC1 mRNA expression qRT-PCR; assay type: cell-based
# MDA-MB-231 [14] = assay: Induction of salic acid production in human MDA-MB-231 cells by periodate-resorcinal assay; assay type: functional, cell-based; procedure, shortened: as §1
# MDA-MB-231 [15] = assay: Antiproliferative activity against human MDA-MB-231 cells by Coulter counting analysis; assay type: functional, cell-based
# Procedure, shortened: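 MDA-MB-231 cells grown in RPMI-1640 with 10% FBS and plated at 27000 cells/cm² with compound added at plating from EtOH stock (final EtOH 0.4% v/v). Incubated 3 days at 37 °C, 5% CO₂. Viable cells trypsinized and counted on a Coulter counter. SEM, n ≥ 3.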
# MDA-MB-231 [16] = assay: Inhibition of human MDA-MB-231 cells migration at 50 uM by Boyden chamber assay; assay type: functional, cell-based
# MDA-MB-231 [17] = assay: Inhibition of human MDA-MB-231 cells invasion at 50 uM by Boyden chamber assay; assay type: functional, cell-based
# MDA-MB-231 [18] = assay: Suppression of pro-MMP9 mRNA level in human MDA-MB-231 cells after 3 days by qRT-PCR; assay type: functional, cell-based
# Procedure, shortened: (§4)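 Cells exposed 3 days to compound. RNA extracted with Trizol, DNase-treated and column-purified. qRT-PCR with Ct measured in quadruplicate; relative expression by the 2^-ΔΔCt method. Products checked on agarose gel. SEM of independent experiments done in triplicate.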
# MDA-MB-231 [19] = assay: Suppression of CXCR4 mRNA in human MDA-MB-231 cells after 3 days by qRT-PCR; assay type: functional, cell-based; procedure, shortened: as §4
# MDA-MB-231 [20] = assay: Effect on proteosomal activity of human MDA-MB-231 cells measured after 3 days in absence of epoxomicin; assay type: functional, cell-based
# Procedure, shortened: (§5)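 Viable MDA-MB-231 cells (100000 in 100 µL RPMI) incubated with a succinyl luminogenic proteasome substrate; activity expressed as luminescence normalized to untreated controls. Analogue exposure 3 days; epoxomicin control exposure 6 h. SEM of independent experiments in triplicate.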
# MDA-MB-231 [21] = assay: Inhibition of proteosomal activity of human MDA-MB-231 cells measured after 6 hrs in presence of epoxomicin; assay type: functional, cell-based; procedure, shortened: as §5
# MDA-MB-231 [22] = assay: Suppression of MUC1 transcription in human MDA-MB-231 cells by qRT-PCR; assay type: functional, cell-based; procedure, shortened: as §3
# MDA-MB-231 [23] = assay: Cytotoxicity against human MDA-MB-231 cells at >= 150 uM; assay type: functional, cell-based
# MDA-MB-231 [24] = assay: Decrease in MUC1 mRNA transcription in human MDA-MB-231 cells by qRT-PCR; assay type: functional, cell-based; procedure, shortened: as §3
# MDA-MB-231 [25] = assay: Inhibition of human MDA-MB-231 cells migration at 50 uM after 3 days by Boyden chamber assay; assay type: functional, cell-based
# Procedure, shortened: (§6)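 Cells pretreated 2 or 3 days with compound (final EtOH 0.4% v/v), then trypsinized and resuspended in serum-free RPMI-1640. 50000 viable cells per chamber (equal loading confirmed by WST-8) in modified Boyden chambers. Migration measured through 8.0 µm pores toward a serum gradient; invasion through a Matrigel layer. After 24 h at 37 °C, cells were stained with Diff-Quik and counted. Viability rechecked by WST-8 at 24 h. SEM of technical replicates (n = 6 or 3); double-sided t test.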
# MDA-MB-231 [26] = assay: Inhibition of human MDA-MB-231 cells invasion at 50 uM after 3 days by Boyden chamber assay; assay type: functional, cell-based; procedure, shortened: as §6
# MDA-MB-231 [27] = assay: Inhibition of human MDA-MB-231 cells invasion at 50 uM after 2 days by Boyden chamber assay; assay type: functional, cell-based; procedure, shortened: as §6
# MDA-MB-231 [28] = assay: Inhibition of human MDA-MB-231 cells invasion at 150 uM after 2 days by Boyden chamber assay; assay type: functional, cell-based; procedure, shortened: as §6
# MDA-MB-231 [29] = assay: Decrease in MMP9 gelatinase activity in human MDA-MB-231 cells after 3 days by Zymogram assay; assay type: functional, cell-based
# HEK293 = assay: Inhibition of NF-kappaB transcriptional activity in human HEK AD293 cells at 125 uM by luciferase reporter gene assay; assay type: cell-based; set-up: scale not given: the % may be the effect or the level left
# Procedure, shortened: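 HEK AD293 cells (DMEM, 10% FBS) lipofected with an NF-κB consensus luciferase reporter plus an equal mass of SV-promoter β-galactosidase plasmid. Replated after 24 h recovery and treated with compound. Luciferase read by chemiluminescence and β-galactosidase colorimetrically; activity expressed as their ratio. SEM of independent experiments in triplicate.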
# MDA-MB-231 [30] = assay: Inhibition of NF-kappaB transcriptional activity in human MDA-MB-231 cells at 125 uM by luciferase reporter gene assay; assay type: cell-based; set-up: scale not given: the % may be the effect or the level left
# Procedure, shortened: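 MDA-MB-231 cells electroporated with an NF-κB luciferase reporter plus an equal mass of SV-promoter β-galactosidase plasmid. Replated after 24 h recovery and treated with compound. NF-κB transactivation taken as the luciferase to β-galactosidase activity ratio. SEM of independent experiments in triplicate.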
# MDA-MB-231 [31] = assay: Growth inhibition of human MDA-MB-231 cells assessed as rounded-up morphology after 3 days by phase contrast micrograph
smiles,measurement,setting,value
CCCC(=O)OC1O[C@H](CO)[C@@H](OC(=O)CCC)[C@H](OC(=O)CCC)[C@@H]1NC(C)=O (stereo partly specified),Activity,MDA-MB-231 [1],Active
same,Activity,HEK AD293 (Homo sapiens),inactive
CC(=O)N[C@H](C=O)[C@@H](O)[C@H](O)[C@H](O)CO,Activity,MDA-MB-231 [2],Active
same,Activity,MDA-MB-231 [3],Active
same,Activity,MDA-MB-231 [4],inactive
CCCC(=O)O,Activity,[5],Active
same,Activity,[6],Active
CCCC(=O)OC[C@@H](OC(=O)CCC)[C@@H](OC(=O)CCC)[C@@H]1OC(OC(=O)CCC)(C(=O)OC)C[C@H](OC(=O)CCC)[C@@H]1NC(C)=O (stereo partly specified),Activity,MDA-MB-231 [7],Active
same,Activity,MDA-MB-231 [8],inactive
same,Activity,MDA-MB-231 [9],Active
same,Activity,MDA-MB-231 [10],Active
same,Activity,MDA-MB-231 [11],Active
CCCC(=O)OC[C@H]1OC(OC(=O)CCC)[C@@H](OC(=O)CCC)[C@@H](OC(=O)CCC)[C@@H]1OC(=O)CCC (stereo partly specified),Activity,MDA-MB-231 [12],inactive
same,Activity,[5],Active
same,Activity,[13],inactive
same,Activity,MDA-MB-231 [14],inactive
same,Activity,MDA-MB-231 [15],Active
same,Activity,MDA-MB-231 [16],inactive
same,Activity,MDA-MB-231 [17],inactive
same,Activity,MDA-MB-231 [18],Active
same,Activity,MDA-MB-231 [19],Active
same,Activity,MDA-MB-231 [20],inactive
same,Activity,MDA-MB-231 [21],Active
same,Activity,[6],Active
CCCC(=O)OC[C@H]1OC(O)[C@@H](NC(C)=O)[C@@H](OC(=O)CCC)[C@@H]1OC(=O)CCC (stereo partly specified),Activity,MDA-MB-231 [22],Active
same,Activity,MDA-MB-231 [1],Active
same,Activity,MDA-MB-231 [23],Active
CCCC(=O)OC[C@H]1OC(OC(=O)CCC)[C@@H](NC(C)=O)[C@@H](OC(=O)CCC)[C@@H]1OC(=O)CCC (stereo partly specified),Activity,MDA-MB-231 [12],Active
same,Activity,MDA-MB-231 [24],Active
same,Activity,[5],Active
same,Activity,[13],Active
same,Activity,MDA-MB-231 [14],Dose-dependent effect
same,Activity,MDA-MB-231 [15],Active
same,Activity,MDA-MB-231 [25],Active
same,Activity,MDA-MB-231 [26],Active
same,Activity,MDA-MB-231 [27],Active
same,Activity,MDA-MB-231 [28],Active
same,Activity,MDA-MB-231 [29],Dose-dependent effect
same,Activity,MDA-MB-231 [18],inactive
same,Activity,MDA-MB-231 [19],Active
same,Activity,HEK293,75%
same,Activity,MDA-MB-231 [30],75%
same,Activity,MDA-MB-231 [20],inactive
same,Activity,MDA-MB-231 [21],Active
same,Activity,MDA-MB-231 [31],Active
same,Activity,[6],Active
